ChEMBL document CHEMBL4251567 (Eur J Med Chem, 2018)

What was measured:
[1] = target: Histone deacetylase 3 (Homo sapiens) (UniProt O15379); experiment: Inhibition of HDAC3 in human HeLa-S3 cell lysates assessed as remaining activity at 1.6 x 10^-5 M preincubated for 15 mins followed by HDAC-Glo substrate addition measured after 30 to 40 mins by […] relative to control
In short: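 Antibody-capture (ELISA-type) assay: HDAC antibody coated in carbonate/bicarbonate buffer pH 9.4, wells blocked with 5% milk in TBST. HeLa-S3 lysate added at 1 mg/mL for HDAC3, 1 h at 4 °C, then washed. Inhibitor in DMSO preincubated 15 min at RT in HDAC-Glo buffer. HDAC-Glo reagent added, luminescence read after 30-40 min. Concentrations are final. Background = no-antibody well; activity given as % of DMSO control.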

[2] = target: T1, Protein deacetylase HDAC6 (Homo sapiens) (UniProt Q9UBN7); experiment: Inhibition of HDAC6 in human HeLa-S3 cell lysates assessed as remaining activity at […] preincubated for 15 mins followed by HDAC-Glo substrate addition measured after 30 to 40 mins by […] relative to control
T1 sequence (whole entry): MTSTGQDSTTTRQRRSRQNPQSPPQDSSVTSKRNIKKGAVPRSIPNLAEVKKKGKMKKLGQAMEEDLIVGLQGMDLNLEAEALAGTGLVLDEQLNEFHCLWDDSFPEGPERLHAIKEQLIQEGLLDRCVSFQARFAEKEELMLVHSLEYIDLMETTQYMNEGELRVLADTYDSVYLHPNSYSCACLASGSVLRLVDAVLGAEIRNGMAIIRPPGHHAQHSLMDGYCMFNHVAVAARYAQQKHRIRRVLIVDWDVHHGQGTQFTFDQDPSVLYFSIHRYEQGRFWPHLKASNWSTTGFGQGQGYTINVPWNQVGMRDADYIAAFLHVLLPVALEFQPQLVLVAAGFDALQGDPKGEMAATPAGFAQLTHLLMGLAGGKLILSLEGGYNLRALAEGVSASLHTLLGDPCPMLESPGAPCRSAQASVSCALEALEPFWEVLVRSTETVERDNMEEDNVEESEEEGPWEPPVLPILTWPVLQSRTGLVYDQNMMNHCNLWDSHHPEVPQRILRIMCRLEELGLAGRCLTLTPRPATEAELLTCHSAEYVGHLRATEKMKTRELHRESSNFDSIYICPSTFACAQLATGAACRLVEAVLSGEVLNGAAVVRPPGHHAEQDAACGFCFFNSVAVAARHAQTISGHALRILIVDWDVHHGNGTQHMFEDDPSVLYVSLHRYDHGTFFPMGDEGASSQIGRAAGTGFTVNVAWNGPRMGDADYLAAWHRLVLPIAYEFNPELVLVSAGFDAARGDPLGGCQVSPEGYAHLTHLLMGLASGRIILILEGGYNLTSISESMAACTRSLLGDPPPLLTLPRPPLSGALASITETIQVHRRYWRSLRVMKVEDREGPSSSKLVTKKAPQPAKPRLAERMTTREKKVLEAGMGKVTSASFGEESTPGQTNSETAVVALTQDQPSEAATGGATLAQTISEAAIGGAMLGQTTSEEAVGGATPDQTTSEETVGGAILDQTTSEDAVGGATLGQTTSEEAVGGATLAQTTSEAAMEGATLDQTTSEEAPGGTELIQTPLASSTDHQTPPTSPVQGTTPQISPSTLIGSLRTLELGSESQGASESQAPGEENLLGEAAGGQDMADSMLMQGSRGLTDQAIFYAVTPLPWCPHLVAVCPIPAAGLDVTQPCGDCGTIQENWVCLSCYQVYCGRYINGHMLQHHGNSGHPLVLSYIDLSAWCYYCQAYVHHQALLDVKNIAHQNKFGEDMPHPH

[3] = target: Histone deacetylase 2 (Homo sapiens) (UniProt Q92769); experiment: Inhibition of HDAC2 in human HeLa-S3 cell lysates assessed as remaining activity at 4 x 10^-6 M preincubated for 15 mins followed by HDAC-Glo substrate addition […] relative to control
[4] = target: T1, Protein deacetylase HDAC6 (Homo sapiens); experiment: Inhibition of HDAC6 in human HeLa-S3 cell lysates assessed as remaining activity at 5 uM preincubated for 15 mins followed by HDAC-Glo substrate addition measured after 30 to 40 mins by […] relative to control
In short: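 HDAC6 captured on an anti-HDAC6 antibody-coated plate (2 μg/mL, pH 9.4 carbonate buffer, milk-blocked). HeLa-S3 lysate loaded at 1 mg/mL, 1 h at 4 °C, then washed. 15 min RT preincubation with inhibitor in DMSO; HDAC-Glo reagent added, luminescence read at 30-40 min. Concentrations are final. Background = no-antibody well; values are % activity versus DMSO control.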

Chain of Histone deacetylase 2 (Homo sapiens) (Q92769 whole entry): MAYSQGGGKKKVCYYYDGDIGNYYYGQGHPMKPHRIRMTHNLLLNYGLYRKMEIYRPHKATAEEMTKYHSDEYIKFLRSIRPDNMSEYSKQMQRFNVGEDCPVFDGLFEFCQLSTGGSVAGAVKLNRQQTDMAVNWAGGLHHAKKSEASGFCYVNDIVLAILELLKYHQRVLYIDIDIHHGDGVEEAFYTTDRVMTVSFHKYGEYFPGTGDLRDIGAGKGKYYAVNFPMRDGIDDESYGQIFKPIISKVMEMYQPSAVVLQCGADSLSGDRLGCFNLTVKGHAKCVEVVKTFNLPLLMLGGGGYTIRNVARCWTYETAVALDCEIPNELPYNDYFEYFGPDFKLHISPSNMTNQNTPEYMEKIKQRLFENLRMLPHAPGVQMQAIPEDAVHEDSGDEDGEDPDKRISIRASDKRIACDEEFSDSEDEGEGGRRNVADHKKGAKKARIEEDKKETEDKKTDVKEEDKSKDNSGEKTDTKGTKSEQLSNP
Chain of Histone deacetylase 3 (Homo sapiens) (O15379 whole entry): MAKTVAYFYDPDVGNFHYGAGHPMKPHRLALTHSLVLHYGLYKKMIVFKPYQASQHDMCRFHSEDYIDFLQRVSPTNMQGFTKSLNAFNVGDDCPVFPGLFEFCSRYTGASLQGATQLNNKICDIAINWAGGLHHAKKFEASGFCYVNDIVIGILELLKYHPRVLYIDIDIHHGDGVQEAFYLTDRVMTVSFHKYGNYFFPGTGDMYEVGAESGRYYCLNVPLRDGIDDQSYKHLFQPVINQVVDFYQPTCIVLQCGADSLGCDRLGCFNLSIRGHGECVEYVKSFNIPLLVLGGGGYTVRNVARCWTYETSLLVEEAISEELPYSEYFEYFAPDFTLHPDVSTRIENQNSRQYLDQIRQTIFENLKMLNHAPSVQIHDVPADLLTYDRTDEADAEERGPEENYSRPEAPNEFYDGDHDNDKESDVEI

Row | Activity [1] | Activity [2] | Activity [3] | Activity [4] | SMILES
1 | 17% | 18% | 59% |  | CCC(CCCC(=O)Nc1ccccc1)CCC(=O)NO (centres undefined)
2 |  |  |  | 2.9% | O=C(CCC(CCCC(=O)Nc1ccccc1)Cc1ccccc1)NO (racemic)
